How the values were obtained:
[1] = organism: Mus musculus; assay: Toxicity in albino mouse assessed as induction of catalepsy measured at 30 mins intervals until 240 mins; type: organism-based; details: in vivo
Outline: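 Test drug given i.p. to albino mice (n = 6) in place of haloperidol reference (1.0 mg/kg i.p.). Bar test: time (s) holding forelimbs extended on 4 cm high, 1.0 cm diameter wooden bar, cut-off 1100 s, read at 30 min intervals to 120 min and at 240 min. Run 10.00–16.00 h, quiet room, 23–25 °C. ED50 (mg/kg, i.p.).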

[2] = test system: Mus musculus; assay: Antipsychotic activity in ip dosed Swiss albino mouse assessed as inhibition of apomorphine-induced mesh climbing response administered 10 mins prior to apomorphine challenge measured at 5 mins intervals for up to 20 mins after 10 mins post dose; type: functional
Outline: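 Groups of six mice given test compound, saline (control) or clozapine i.p.; apomorphine 2.5 mg/kg i.p. 10 min later. Mesh climbing scored (0 = no paws on cage) at 5 min intervals for 20 min from 10 min post-apomorphine, maximum total score 20. Mean ± SEM; ED50 (mg/kg, i.p.); Kruskal-Wallis or one-way ANOVA vs control.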

[3] = test system: Mus musculus; assay: Antipsychotic activity in ip dosed Swiss albino mouse assessed as inhibition of 5-hydoxytryptophan-induced head twitches behavior administered 30 mins prior to 5-hydoxytryptophan challenge measured at 10 mins intervals for 30 mins after 20 mins post dose; type: functional
Outline: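 Mice (n = 6/group) pretreated with pargyline 75 mg/kg i.p. to slow 5-HTP breakdown; test compound given i.p. 30 min later, then 5-HTP 50 mg/kg i.p. after a further 30 min. Head twitches scored at 10 min intervals for 30 min from 20 min post-5-HTP. Data as mean ± SEM total score; ED50 (mg/kg, i.p.); Kruskal-Wallis or one-way ANOVA vs control.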

| Structure (SMILES) | ED50 [1] [mg/kg] | ED50 [2] [mg/kg] | ED50 [3] [mg/kg] |
| --- | --- | --- | --- |
| COc1ccccc1N1CCN(CC(=O)N(c2ccccc2)c2ccccc2)CC1 | 50.4 | 8.2 | 12.7 |
| O=C(CN1CCN(c2ccccc2)CC1)N(c1ccccc1)c1ccccc1 | 50 | 20.5 | 27 |
| COc1cccc(N2CCN(CC(=O)N(c3ccccc3)c3ccccc3)CC2)c1 | 55.4 | 10 | 15.5 |
| O=C(CN1CCN(c2ccc(Cl)c(Cl)c2)CC1)N(c1ccccc1)c1ccccc1 | 45 | 24 | > 20 |
| Cc1cccc(N2CCN(CC(=O)N(c3ccccc3)c3ccccc3)CC2)c1C | > 40 | 28.5 | > 30 |
| O=C(CN1CCN(c2ccc(F)cc2)CC1)N(c1ccccc1)c1ccccc1 | > 40 | 13.4 | 20 |
| Cc1ccc(N2CCN(CC(=O)N(c3ccccc3)c3ccccc3)CC2)cc1 | > 40 | > 20 | 31.2 |
| CN1CCN(C2=Nc3cc(Cl)ccc3Nc3ccccc32)CC1 [CLOZAPINE] |  | 8.7 | 2.8 |
| O=C(CN1CCN(c2ccc([N+](=O)[O-])cc2)CC1)N(c1ccccc1)c1ccccc1 | > 40 | 30 | > 40 |
| O=C(CN1CCN(c2cccc(Cl)c2)CC1)N(c1ccccc1)c1ccccc1 | 48.4 | 16.5 | 18 |
| O=C(CN1CCN(c2cccc(C(F)(F)F)c2)CC1)N(c1ccccc1)c1ccccc1 | 48 | 21.3 | 30 |

Reference: ChEMBL document CHEMBL1914434, “Synthesis, computational studies and preliminary pharmacological evaluation of 2-[4-(aryl substituted) piperazin-1-yl] N, N-diphenylacetamides as potential antipsychotics” (Eur J Med Chem, 2011)
